# N-glyco inh – N-linked glycosylation inhibition. D54 ERlucT glycosylation luciferase reporter, 24 h; percent of 100 nM tunicamycin response. reporter increase, % at 12.5 µM. actives 0.23% (n = 360,000). AID 588692;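 active means mean luciferase reporter signal, scaled so untreated is 0 and the glycosylation-blocking control 100, at or above a set limit in every replicate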;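 further: luciferase carries N-glycosylation sites so blocking glycosylation raises the light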
# ALR inh – blocks human ALR sulfhydryl oxidase activity; inhibition, % (test concentration not listed); actives 3.8% (n = 290,000); purified ALR, DTT oxidation, H2O2 HRP-luminol luminescence;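 active means mean replicate inhibition above about 79%, with every replicate also reaching it, limit read from the data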
# Target sequence (P55789 whole entry, looked up): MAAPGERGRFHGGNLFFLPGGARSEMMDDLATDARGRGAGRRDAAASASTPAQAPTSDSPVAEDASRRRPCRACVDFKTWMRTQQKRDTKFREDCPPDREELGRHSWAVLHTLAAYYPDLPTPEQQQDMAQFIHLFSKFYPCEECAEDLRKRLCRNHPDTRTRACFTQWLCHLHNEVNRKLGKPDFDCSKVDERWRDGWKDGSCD
# T cell HTS – modulates CD8 T cell binding to vesicles. 2C CD8+ T cell-vesicle binding, flow cytometry; stronger effect = lower value. response (vesicle binding), % at 7 µM. actives 0.068% (n = 330,000);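 active means response, share of CD8 T cells binding vesicles, and their 90th percentile fluorescence all below set limits, cut at about 80% in these data, passing the limit was not always enough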;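 further: values below 100% mean blocked vesicle binding to the CD8+ T cells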
#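 Benchmarks: naked versus QL9-loaded vesicles / Assay system: purified 2C TCR transgenic mouse naive CD8+ T cells / Technique: high-throughput flow cytometry with anti-B7-1 and anti-CD8 staining / Timing: Cell–vesicle co-incubation 1.5 h at 37 °C, staining 20 min on ice / Read-out: percent CD8+ FL2 mean versus row control / Probe or stimulus: QL9-loaded Drosophila micro-vesicles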
# A number is an active result; 0 = inactive; ? = inconclusive; - = not tested or not shown. Shown is part of a subset that was picked to be rich in hits.
SMILES,N-glyco inh,ALR inh,T cell HTS
CC(NC(=O)c1ccc2nc(Cc3cccc(Cl)c3)oc2c1)c1ccncn1 (stereo not given),0,-,-
COc1ccc(NC(=O)COC(=O)CCNC(=O)c2ccco2)cc1Cl,0,0,0
O=C(CSc1nc2ccccc2o1)N/N=C/c1ccc(O)c(O)c1,0,88,0
COc1ccc(NC(=O)C(CC(C)C)NC(=O)C2CCCCC2)c(OC)c1 (stereo not given),0,0,0
CCOC(=O)[C@@H]1[C@H]2COc3ccccc3[C@@H]2N2C(=O)N(c3ccc(C(F)(F)F)cc3)C(=O)[C@]12C,0,0,0
Cc1cc(C)nc(NS(=O)(=O)c2ccc(NS(=O)(=O)c3ccc(F)c(F)c3)cc2)n1,0,-,-
Cc1cccc(NC(=O)c2cc(S(=O)(=O)N(C)c3ccc(F)cc3)ccc2Cl)n1,0,0,0
Cc1ccc(NC2CCCN(C(=O)Cc3nonc3C)C2)cc1C (stereo not given),0,99,0
CN(C)c1ccc(N2CC(C)(C)C2=O)cc1,0,99,0
O=S(=O)(Nc1ccc(N2CCOCC2)cc1)c1cccs1,0,98,0
Cc1ccccc1OCC(=O)NCCc1nc2ccccc2[nH]1,0,99,0
COC(=O)c1ccc(C)c(NS(=O)(=O)c2ccc3c(c2)OCCO3)c1,31,0,0
COc1ccccc1/C=C/C(=O)OCC(=O)Nc1c(C)nn(-c2ccccc2)c1C,0,0,0
COc1ccc(NC2CCCN(C(=O)C3(C)CCCCC3)C2)cc1OC (stereo not given),0,0,0
Clc1ccc2c(N/N=C/c3ccccc3Br)ccnc2c1,0,0,0
CC1=C(C(=O)N(C(C)C)C(C)C)CC(CC(=O)NCc2cccc3ccccc23)C(=O)N1Cc1ccc(F)cc1 (stereo not given),0,-,-
Cc1nn(CCc2n[nH]c(=S)n2-c2cccc(Cl)c2)c(C)c1[N+](=O)[O-],0,0,0
C=CCN1C=CC=C/C1=C1\SC(=S)N(C)C1=O,0,99,0
Cc1noc2c1C(c1ccc(N(C)C)cc1)C1=C(CC(C)(C)CC1=O)N2 (stereo not given),0,98,0
O=C(O)c1cc(=O)[nH]c2ccccc12,0,-,-
O=C(c1nnsc1S(=O)c1ccc(Cl)cc1)N1CCOCC1 (stereo not given),0,-,-
Cc1ccc(OCCOC(=O)c2cccc(S(=O)(=O)N3CC(C)OC(C)C3)c2)cc1 (stereo not given),0,0,0
COC(=O)[C@H](C(C)C)N(Cc1ccccc1)S(=O)(=O)CCNC1CCCC1,0,-,-
Cc1csc(Nc2ccccc2)n1,0,98,0
COc1cc(C(C)=O)ccc1OCC(=O)Nc1ccc2nc(C)sc2c1,0,0,0
SMILES,N-glyco inh,ALR inh,T cell HTS
NNC(=O)c1cc2ccccc2cc1O,0,0,0
Cc1nc2c(C)cccc2cc1C(=O)N/N=C/c1ccc(O)cc1,0,99,0
CCn1c(C)c(C(C)=O)c(NCc2ccccc2)nc1=S,0,98,0
COc1ccc(C(=O)Nc2cc(C(=O)c3ccccc3)c(C)oc2=O)cc1,0,0,0
CNC(=S)NNc1nc(N2CCOCC2)nc(N2CCOCC2)n1,0,85,0
CCOC1=C2[C@H](c3ccccc3)N(S(=O)(=O)c3ccc(C)cc3)C(C(C)(C)C)[C@H]2n2c(=O)n(-c3ccccc3)c(=O)n2C1 (stereo not given in full),0,-,-
COc1ccc(NC(=S)NNC(=O)Cn2nc([N+](=O)[O-])cc2C)cc1,0,81,0
COc1ccc(C2(OC)Oc3cc(OC)ccc3C(=O)C2(O)OC)cc1 (stereo not given),0,-,-
Cc1ccc(S(=O)(=O)C(NC(=O)c2ccccc2)=C(Cl)Cl)cc1,75,-,0
O=C(NC(=S)N1CCN(c2ccccc2)CC1)c1ccccc1,0,?,0
Oc1cccc(/C=N/Nc2cc(N3CCOCC3)nc(N3CCOCC3)n2)c1,0,0,0
COc1ccc(Nc2nc(-c3ccccc3)nc3ccccc23)c(OC)c1,0,0,0
COC(=O)c1ccccc1NC(=O)NC1CCC(C)CC1 (stereo not given),0,0,0
COC(=O)c1cc(CNC(=O)C2CC(=O)N(c3ccc4c(c3)OCCO4)C2)ccc1OC (stereo not given),0,-,0
Cc1ccc(C)c(NCc2n[nH]c(=S)n2-c2ccccc2)c1,0,86,0
NS(=O)(=O)c1cccc(NC(=O)CSc2nnc(C3CC3)n2Cc2ccccc2)c1,0,0,0
O=S(=O)(NCC(c1ccco1)N1CCN(c2ccccc2F)CC1)c1ccccc1 (stereo not given),0,0,0
N/C(=N\N=C\c1ccc(O)c(O)c1)c1nonc1N,0,0,0
CCc1ccc(NC(=S)Nc2ccc(S(=O)(=O)Nc3ncccn3)cc2)cc1,0,0,0
COc1ccc(-c2nc(CS(=O)(=O)CC(=O)NCCCN3CCN(C)CC3)c(C)o2)cc1,0,99,0
CCCCn1nc(NC(=O)CC)c2cc3cc(OC)ccc3nc21,0,0,0
CC(C)c1ccc(NC2CCCN(C(=O)c3cnn(C(C)C)c3)C2)cc1 (stereo not given),0,-,0
CCCCn1c(SCC(=O)Nc2ccc(OC)cc2)nc2ccc(N3CCOCC3)cc2c1=O,0,99.0,0
COCCNC(=O)CNS(=O)(=O)c1ccc2nc(C)sc2c1,0,0,0
COc1cc(OC)c(OC)cc1CNC(=O)c1cc(=O)c2ccccc2o1,0,0,0
SMILES,N-glyco inh,ALR inh,T cell HTS
Cc1ccc(OCC(=O)Nc2ccc(S(=O)(=O)Nc3onc(C)c3C)cc2)cc1,0,-,0
CCOC(=O)CNc1ncc(C(F)(F)F)cc1Cl,0,0,0
CCN(CC)C(=O)Cn1cnc2sc(C(=O)NCCCN3CCOCC3)c(C)c2c1=O,0,0,0
COc1ccc(CCOC(=O)c2ccc(NC(=O)CC#N)cc2)cc1,0,89,0
Cc1cc(Nc2nc3ccccc3nc2Cl)n(-c2ccccc2)n1,0,96,0
CCOC(=O)c1ccc(NC(=O)C2CCCN(S(=O)(=O)c3cnc[nH]3)C2)cc1 (stereo not given),0,95,0
Cc1ccc(S(=O)(=O)CCC(=O)OC(C)C(=O)Nc2ccc(N3CCOCC3)cc2)cc1 (stereo not given),0,0,0
CCCN(CC(=O)Nc1ccccc1OC)C(=O)c1ccccn1,0,0,0
Cc1ccc(C)c(-c2cc(C(=O)NC3CC3)c3ccccc3n2)c1,0,94,0
COc1ccc(/C=N\NC(=O)CNC(=O)C2COc3ccccc3O2)cc1[N+](=O)[O-] (stereo not given),0,0,0
Cc1oc(-c2cccs2)cc1C(=O)N1CCCC(C)(C(=O)O)C1 (stereo not given),0,-,-
CCC(=O)Nc1ccc2c(c1)nc1n2CCN(CCOC)C1,0,0,0
COc1cccc(/C=C(\C#N)c2nc3ccc(C)cc3[nH]2)c1OCC(=O)O,0,0,0
COc1cccc(NC(=O)NNC(=O)CCc2ccc(O)c(O)c2)c1,0,99,0
CC1(C)CC(=O)C=C(Nc2ccccc2N)C1,0,99,0
CC(=O)N1c2ccc(S(=O)(=O)NCCC(=O)Nc3cccc(Cl)c3)cc2CC1C (stereo not given),0,0,0
CC(=O)N1CCC(C(=O)OCc2ccccc2F)(c2ccccc2)CC1,0,0,0

# Screening data: PubChem, several laboratories
